ARFGAP1 inh = inhibits rat ARF GTPase activating protein 1 | Q62848 | hit rate 0.26% among 360,000 | inhibition, % at 16.5 µM | Arfgap1-stimulated ARF1 GTP hydrolysis, GDP FP detection;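 active means inhibition above a per-plate limit, mean inhibition of low control wells plus 3 SD, cut at about 25% in these data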;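 further: 0% = DMSO wells with enzyme and 100% = wells lacking Arfgap1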
Target sequence (Q62848 1-136 limits assumed): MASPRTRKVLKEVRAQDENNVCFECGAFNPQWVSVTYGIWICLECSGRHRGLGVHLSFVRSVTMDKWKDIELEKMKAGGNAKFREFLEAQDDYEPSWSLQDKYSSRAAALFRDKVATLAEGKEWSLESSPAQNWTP
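System: truncated rat Arfgap1 GAP domain / Benchmarks: high control wells lacking Arfgap1, low control full reaction with DMSO / Times: compound-enzyme preincubation 20 min, reaction 120 min, detection 60 min, 25 °C / Repeats: one replicate per compound / Also added: human ARF1(Δ1-17)-GTP substrate / Measured by: Tracer-displacement fluorescence polarization with EDTA stop, 620/688 nm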
SMARCA2 activ = activators of SMARCA2 function. MG213 cells, MMTV-luciferase reporter, dexamethasone, overnight. activation, % at 9.1 µM. hit rate 1% among 370,000; in the data active means activation above about 7.8%;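 further: 0% = vehicle wells and 100% = reference activator wells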
ASAP1 inh = blocks human ASAP1-stimulated Arf1 GTP hydrolysis; inhibition, % at 16.5 µM; Q9ULH1; GDP FP detection; hit rate 0.19% among 360,000; in the data active means inhibition above about 25%;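 further: 0% = vehicle with enzyme and substrate and 100% = no enzyme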
Target sequence (Q9ULH1 325-724 limits assumed): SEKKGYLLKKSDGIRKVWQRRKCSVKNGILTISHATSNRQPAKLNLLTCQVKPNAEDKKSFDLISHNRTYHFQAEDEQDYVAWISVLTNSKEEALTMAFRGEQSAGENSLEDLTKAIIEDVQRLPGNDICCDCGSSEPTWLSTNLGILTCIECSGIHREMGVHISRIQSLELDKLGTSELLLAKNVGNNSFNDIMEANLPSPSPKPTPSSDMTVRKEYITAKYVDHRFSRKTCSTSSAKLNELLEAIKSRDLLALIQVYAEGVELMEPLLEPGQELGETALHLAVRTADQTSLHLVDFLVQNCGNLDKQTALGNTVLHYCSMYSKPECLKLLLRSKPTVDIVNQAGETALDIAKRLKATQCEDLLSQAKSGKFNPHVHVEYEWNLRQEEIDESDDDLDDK
esBAF inh = SWI/SNF esBAF complex inhibition; mouse ES cells, Bmi1-luciferase knock-in reporter, 24 h; 100% = twice the neutral-well signal; hit rate 2% among 350,000; reporter increase, % at 12.5 µM; AID 602393; in the data active means activation above about 40%; inconclusive means no clear call, values can overlap the other calls;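 further: 0% = median of the plate's neutral control wells and 100% = double that signal; a rise in the Bmi1 reporter signal indicates esBAF inhibition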
esBAF Ring1 qPCR = esBAF inhibition confirmed by Ring1 de-repression. shares compounds with esBAF inh. mouse ESC E14, Ring1 mRNA RT-qPCR fold change. fold change at 33 µM. 550 tested, under 10 active. AID 743176;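 active means Ring1 gene expression raised more than 2-fold over untreated cells in both replicates at either tested dose; inconclusive means only one replicate above 2-fold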;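 further: Ring1 transcript normalised to actin housekeeping signal by TaqMan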
esBAF Fgf4 qPCR = represses Fgf4 in mouse ESCs, confirming esBAF inhibition | Fgf4 expression fold change at 33 µM | hit rate 4% among 550 | shares compounds with esBAF inh | AID 743177 | mouse ESC E14, Fgf4 mRNA qPCR fold change; active compounds read low;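 active means Fgf4 expression under 0.8 fold of control in both repeat measurements at one or both tested doses; inconclusive means under 0.8 fold in just a single repeat measurement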;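 further: Fgf4 transcript normalised to actin in duplex TaqMan qPCR; cells exposed to compound for 24 h before lysis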
esBAF Bmi1 qPCR = de-represses Bmi1 in mouse ESCs, confirming esBAF inhibition | 550 tested, under 10 active | AID 743180 | shares compounds with esBAF inh | mouse ESE14 ES cells, Bmi1 mRNA qPCR fold; active compounds read high | fold change at 33 µM;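 active means Bmi1 expression fold change above 6 at either tested concentration, seen in replicate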;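 further: higher fold means more Bmi1 de-repression and stronger esBAF inhibition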
A549 tox SP = A549 cell cytotoxicity | shares compounds with esBAF inh | plate reader | cell viability change % (negative = cytotoxic), % at 25 µM, hits read low | 550 tested, under 10 active; call rule not given here
HepG2 tox SP = HepG2 cell cytotoxicity at single point. shares compounds with esBAF inh. plate reader; active compounds read low. activity change, negative = inhibition, % at 25 µM. hit rate 4% among 550. AID 743189; in the data active means activity change below about -50%
HEK293 tox SP = cytotoxicity in HEK293 cells | shares compounds with esBAF inh | hit rate 3% among 550 | activity change, negative = inhibition, % at 25 µM, hits read low | plate reader; in the data active means activity change below about -38%, passing the limit was not always enough
Starred values were filed as active, the others as inactive; u = inconclusive; x = not tested or not shown. Only some compounds are listed: those with a hit (about 2.6% of all), similar ones and a draw of the others.

SMILES | ARFGAP1 inh | SMARCA2 activ | ASAP1 inh | esBAF inh | esBAF Ring1 qPCR | esBAF Fgf4 qPCR | esBAF Bmi1 qPCR | A549 tox SP | HepG2 tox SP | HEK293 tox SP
CC(=O)NC[C@@H]1[C@H](c2ccc(-c3ccccc3)cc2)[C@H](CO)N1C(=O)C1CC1 | x | x | x | -6 | x | x | x | x | x | x
O=C1/C(=C/c2cccc3ccccc23)CCCc2ccccc21 | 0 | 3 | 0 | 57* | 1.2 | 1.1 | 1.2 | -11 | 1 | 0
N#CC(c1ccccc1O)N1N=C(c2ccccc2)CC1c1ccccc1 (stereo not drawn) | 1 | -1 | 0 | 58* | 1.1 | 0.95 | 1.3 | -3 | 7 | -4
Cc1ccnc(NC(=O)CCCc2ccccc2)c1 | 5 | 1 | -1 | 65* | 1.1 | 0.98 | 1.5 | 1 | -1 | 1
CCCCn1cnc2c(cnn2-c2ccc(F)cc2)c1=O | 7 | 1 | 4 | x | x | x | x | x | x | x
c1ccc(-c2ccc3[nH]ccc3c2)cc1 | 5 | 5 | 3 | 59* | 1 | 0.99 | 2.1 | 2 | -17 | 8
Cc1cc(C)n(CCCNC(=O)c2cc(COc3ccc(C)c(C)c3)on2)n1 | 14 | 2 | -3 | 9 | x | x | x | x | x | x
COc1ccc(NC(=O)c2csc3c2CCCC3)cc1 | x | x | x | 69* | 0.94 | 0.97 | 1.5 | -8 | -51* | -21
Cc1noc(C)c1NC(=O)Nc1ccc2c(c1)C(=O)N([C@@H](C)CO)C[C@H](C)[C@H](CN(C)S(=O)(=O)c1ccccc1)OCCCC[C@@H](C)O2 | x | x | x | 0 | x | x | x | x | x | x
COc1ccc(N2C(=O)[C@@H]3[C@H](C2=O)[C@H](C(C)=O)N2c4ccccc4C=C[C@@H]32)cc1 | 18 | 3 | 4 | 6 | x | x | x | x | x | x
COc1ccc(Cl)c(-c2cc(C(=O)Nc3ccc(F)cc3)[nH]n2)c1 | -11 | 3 | -19 | 69* | 1.4 | 0.85 | 1.5 | 10 | 12 | 10
Cc1cccc(NC(=O)C2C3CCCCC32)c1 (stereo not drawn) | 5 | 6 | -1 | 67* | 0.95 | 0.87 | 1.6 | -13 | -4 | -6
CSc1nnc(NC(=O)C23CC4CC(CC(C4)C2)C3)s1 | 1 | 2 | 8 | 58* | 1.1 | u | 1 | -15 | -22 | -8
CN(C)c1ccc2c(c1)[C@@H]1C[C@H](CC(=O)O)O[C@H](CO)[C@@H]1O2 | x | x | x | 8 | x | x | x | x | x | x
O=C(Nc1cccc(Cl)c1)C1=Cc2cc(Cl)ccc2OC1 | -8 | 2 | 10 | 9 | x | x | x | x | x | x
COc1cc(Cl)c(C)cc1NC(=O)c1cccc(OC)c1OC | 7 | 6 | 0 | 57* | 1.3 | 0.86 | 1.6 | 3 | 12 | -12
O=C(N/N=C/c1cn(-c2ccccc2)nc1-c1ccc(F)cc1)c1ccc2c(c1)OCO2 | 5 | 1 | 4 | x | x | x | x | x | x | x
C[C@H]1CN([C@@H](C)CO)C(=O)Cc2cc(NC(=O)CCCCCC(=O)Nc3ccccc3N)ccc2O[C@H]1CN(C)S(=O)(=O)c1cccs1 | x | x | x | -5 | x | x | x | x | x | x
Cc1ccc(S(=O)(=O)Nc2cccc3c2O[C@H](CN(C)CC2CCCCC2)[C@@H](C)CN([C@H](C)CO)C3=O)cc1 | x | x | x | 1 | x | x | x | x | x | x
CNC[C@@H]1Oc2ccc(NC(=O)Cn3cnnn3)cc2C(=O)N([C@@H](C)CO)C[C@H]1C | x | x | x | 1 | x | x | x | x | x | x
Cc1ccc2c3c([nH]c2c1C)-c1nonc1CC3 | -10 | -2 | -2 | 55* | 1.2 | u | 1.8 | -3 | -34 | -24
CSc1ccccc1NC(=O)c1ccc(N2CCCC2=O)cc1 | 2 | 5 | -4 | 73* | 1.2 | 0.82 | 1.3 | -3 | -15 | 5
C(=NOCc1ccccc1)c1cccnc1 | 0 | 1 | 3 | 58* | 1.2 | 0.97 | 1.5 | -8 | -7 | 12
Cc1nn(Cc2c(F)c(F)c(F)c(F)c2F)c(C)c1NC(=O)c1ccc(COc2cc(Cl)ccc2Cl)cc1 | 5 | 4 | -8 | 47* | 1.1 | 1.1 | 1.4 | -13 | -5 | -14
c1ccc(Cn2cnc3ccccc32)cc1 | 3 | 2 | 4 | 106* | 1.4 | 1 | 1.7 | 0 | -24 | -10
SMILES | ARFGAP1 inh | SMARCA2 activ | ASAP1 inh | esBAF inh | esBAF Ring1 qPCR | esBAF Fgf4 qPCR | esBAF Bmi1 qPCR | A549 tox SP | HepG2 tox SP | HEK293 tox SP
CS(=O)(=O)Nc1ccc2c(c1)[C@@H]1C[C@H](CC(=O)NCc3ccncc3)O[C@H](CO)[C@@H]1O2 | x | x | x | 1 | x | x | x | x | x | x
O=C1C=C(O)c2cccc(O)c2C1=O | -4 | 1 | 0 | -6 | x | x | x | x | x | x
COC(=O)C(Cc1ccc(OC(=O)c2ccc(Cl)cc2)cc1)N1Cc2ccccc2C1=O (stereo not drawn) | -2 | 4 | 4 | 72* | 1.2 | 0.84 | 1.2 | 3 | -30 | -5
Cc1ccc(NC(=O)C(=O)Nc2ccc(C)cn2)nc1 | 5 | 1 | -7 | 57* | 0.97 | 1.1 | 1.1 | -17 | -28 | -13
CCC(=O)c1ccc(N2CCCCCC2)c(F)c1 | 2 | 1 | 2 | 74* | 1.1 | 1.1 | 1.3 | -17 | 20 | -15
C=CCNc1nc(C(=O)OCC(=O)Nc2ccc(S(N)(=O)=O)cc2)cs1 | -5 | 0 | -3 | -6 | x | x | x | x | x | x
CNC(=O)c1ccc(-c2ccccc2)s1 | -4 | 6 | 0 | 58* | 1 | u | 1.1 | -4 | 36 | 5
Cc1cc(C(=O)Nc2sc(C)c(-c3ccc(F)cc3)c2C(N)=O)no1 | -2 | 5 | -5 | 78* | 1 | 0.97 | 1.4 | 7 | -17 | -3
COc1cc(Cl)ccc1OCc1cc(C(=O)N(C)Cc2cccc3cnccc23)no1 | 2 | -1 | 16 | 71* | 1.2 | 1.1 | 1.5 | -7 | -13 | -31
C[C@@H]1CN([C@@H](C)CO)C(=O)c2cc(NC(=O)NC3CCCCC3)ccc2O[C@@H](C)CCCCO[C@@H]1CN(C)C(=O)Cc1ccccc1 | x | x | x | 5 | x | x | x | x | x | x
COc1ccc(NC(=O)n2ncc3c(C)cccc32)cc1 | 7 | 3 | 5 | 39 | x | x | x | x | x | x
C[C@H](O)C#Cc1cnc2c(c1)C(=O)N([C@@H](C)CO)C[C@H](C)[C@@H](CN(C)C(=O)Cc1ccccn1)O2 | x | x | x | -1 | x | x | x | x | x | x
Cc1cccc(Nc2nc(-c3sc(C)nc3C)cs2)c1 | 13 | 0 | 12 | 69* | 1.2 | 0.95 | 1.7 | -1 | -16 | -23
COc1ccc(NC(=O)N(C)C[C@H]2Oc3ccc(NC(=O)Nc4cccc5ccccc45)cc3CC(=O)N([C@H](C)CO)C[C@H]2C)cc1 | x | x | x | -6 | x | x | x | x | x | x
O=C(Nc1ccc2oc(-c3cccc(F)c3)nc2c1)c1ccccc1F | 4 | 2 | -9 | x | x | x | x | x | x | x
COc1ccccc1NC(=O)N[C@@H]1C=C[C@H](CC(=O)N[C@@H](C)c2ccccc2)O[C@H]1CO | x | x | x | -3 | x | x | x | x | x | x
